Results: ChEMBL document CHEMBL5678798 (Clin Cancer Res, 2009)
pIC50: −log10 of the molar value.

Legend:
[1] = Antiproliferative activity against human SK-ES cells assessed as reduction in cell viability after 72 hrs by CellTiter-Glo assay; type: functional, cell-based
Procedure, shortened: (§1)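 Cells seeded in 96-well plates, left overnight at 37°C, then exposed to a range of test concentrations for 72 h. Viability read by CellTiter-Glo luminescence; IC50 from four-parameter curve fit. Lines kept at 37°C, 5% CO2, in recommended growth medium.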

[2] = Antiproliferative activity against human RDES cells assessed as reduction in cell viability after 72 hrs by CellTiter-Glo assay; type: functional, cell-based; details: RD-ES; procedure, shortened: as §1
[3] = system: MX1; test: Antiproliferative activity against human MX1 cells assessed as reduction in cell viability after 72 hrs by CellTiter-Glo assay; type: functional, cell-based; details: MX1, 72 h; procedure, shortened: as §1
[4] = Cytotoxicity against HFF cells assessed as reduction in cell viability after 72 hrs by CellTiter-Glo assay; type: toxicity, cell-based; details: human; procedure, shortened: as §1
[5] = Toxicity in nu/nu CD-1 mouse xenografted with human COLO 205 cells assessed as reduction in body weight at 30 mg/kg, po administered twice daily for 21 days relative to control; type: organism-based; parameters: scale not given: the % may be the effect or the level left; details: in vivo, 504 h, time 21 day
[6] = (§2) In vivo inhibition of IGF1R in mouse NIH-3T3/LISN cells implanted in IGF1-stimulated nu/nu CD-1 mouse assessed as reduction in IGF1R phosphorylation at 30 mg/kg, po pretreated for 4 hrs followed by IGF1 stimulation and measured after 10 min by […] relative to control; type: functional; details: 4.167 h, time 250 min
Procedure, shortened: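 Female nu/nu CD-1 mice, three per group, bearing ~500 mm3 tumors, given one oral dose of compound or vehicle. At 4 h, 10 µg hIGF-I i.v. via tail vein; saline controls. Tumor and blood taken 10 min later. Tumor lysates in RIPA captured on anti-IGF-IR plates and probed with europium anti-phosphotyrosine. Phospho/total IGF-IR expressed as % of ligand-stimulated control. Blood levels by LC-MS/MS.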

[7] = as §2, with “xenografted” for “implanted”, “3 umol/L blood compound concentration” for “30 mg/kg, po”, “1 to 72” for “4”; type: functional; details: dose 3 µmol/L; time 60-4330 min; at 3 µM
[8] = Inhibition of CDK2/CyclinA (unknown origin); parameters: species or system Homo sapiens
[9] = biological target: Tyrosine-protein kinase JAK3 (Homo sapiens, UniProt P52333); test: Inhibition of JAK3 (unknown origin)
[10] = Inhibition of C-terminal His6-tagged human full length CDK2/N-terminal GST-tagged human full length cyclinA expressed in baculovirus infected Sf21 cells at 0.3 uM by filter binding assay relative to control; details: condition cancer
Procedure, shortened: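 Run in an outsourced profiling panel of 233 kinases. Each kinase was tested with radiometric filter-binding activity assays at a single inhibitor concentration of 0.3 µmol/L. Inhibitor stock was 10 mmol/L in DMSO. Inhibition is reported as percent relative to control.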

[11] = Inhibition of N-terminal His6-tagged recombinant full-length human CDK5/N-terminal GST-tagged recombinant full-length human p35 expressed in baculovirus infected Sf21 cells at 0.3 uM by filter binding assay relative to control; details: condition cancer
Procedure, shortened: (§3)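 Outsourced single-concentration screen in a commercial panel of 233 protein kinases, run as radiometric filter-binding activity assays. Test agent was tested at 0.3 or 3 µmol/L, as given in each line, from a 10 mmol/L DMSO stock. Activity is expressed as percent inhibition relative to control.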

[12] = biological target: Ephrin type-A receptor 5 (Homo sapiens) (UniProt P54756); test: Inhibition of N-terminal His6-tagged human EphA5 expressed in baculovirus infected Sf21 cells at 0.3 uM by filter binding assay relative to control; procedure, shortened: as §3
[13] = biological target: Serine/threonine-protein kinase MRCK beta (Homo sapiens) (UniProt Q9Y5S2); test: Inhibition of N-terminal His6-tagged recombinant human MRCKbeta (1 to 473 residues) expressed in baculovirus infected Sf21 cells at 0.3 uM by filter binding assay relative to control
[14] = biological target: Serine/threonine-protein kinase Nek3 (Homo sapiens) (UniProt P51956); test: Inhibition of N-terminal 6His-tagged recombinant full length human NEK3 expressed in baculovirus infected Sf21 cells at 0.3 uM by filter binding assay relative to control
Procedure, shortened: (§4)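 KinaseProfiler panel of 233 kinases: radiometric filter-binding activity assays with compound at 0.3 or 3 µmol/L. Read-out is percent inhibition.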

[15] = Inhibition of […] N-terminal 6His-tagged full length human P110delta/full length human p85beta expressed in baculovirus infected Sf21 cells at 0.3 uM by filter binding assay relative to control; details: condition cancer
[16] = biological target: Testis-specific serine/threonine-protein kinase 2 (Homo sapiens) (UniProt Q96PF2); test: Inhibition of N-terminal His6-tagged recombinant full length human TSSK2 expressed in baculovirus infected Sf21 cells at 0.3 uM by filter binding assay relative to control; procedure, shortened: as §3
[17] = biological target: Activated CDC42 kinase 1 (Homo sapiens) (UniProt Q07912); test: Inhibition of N-terminal GST-tagged recombinant human ACK1 (1 to 389 residues) expressed in baculovirus infected Sf21 cells at 3 uM by filter binding assay relative to control; procedure, shortened: as §3
[18] = biological target: ALK tyrosine kinase receptor (Homo sapiens) (UniProt Q9UM73); test: Inhibition of N-terminal His6-tagged recombinant human ALK (1058 to end residues) expressed in baculovirus infected Sf21 cells at 3 uM by filter binding assay relative to control; procedure, shortened: as §3
[19] = Inhibition of C-terminal His6-tagged human full length CDK2/N-terminal GST-tagged human full length cyclinA expressed in baculovirus infected Sf21 cells at 3 uM by filter binding assay relative to control; details: condition cancer; procedure, shortened: as §4
[20] = biological target: Death-associated protein kinase 2 (Homo sapiens) (UniProt Q9UIK4); test: Inhibition of N-terminal GST-tagged recombinant human full length DAPK2 expressed in baculovirus infected Sf21 cells at 3 uM by filter binding assay relative to control; procedure, shortened: as §3
[21] = biological target: Ephrin type-A receptor 4 (Homo sapiens) (UniProt P54764); test: Inhibition of N-terminal His6-tagged recombinant human EphA4 (601 to 892 residues) expressed in baculovirus infected Sf21 cells at 3 uM by filter binding assay relative to control
[22] = organism: Homo sapiens; test: Inhibition of N-terminal GST-tagged recombinant human MAPK1 expressed in Escherichia coli at 3 uM by filter binding assay relative to control; procedure, shortened: as §3
[23] = biological target: Serine/threonine-protein kinase PAK 4 (Homo sapiens) (UniProt O96013); test: Inhibition of N-terminal His6/C-terminal GST-tagged recombinant human PAK4 (295 to end residues) expressed in baculovirus infected Sf21 cells at 3 uM by filter binding assay relative to control
[24] = biological target: Serine/threonine-protein kinase D1 (Homo sapiens) (UniProt Q15139); test: Inhibition of N-terminal His6-tagged recombinant full-length human PKCmu expressed in Sf21 cells at 3 uM by filter binding assay relative to control; procedure, shortened: as §3
[25] = biological target: Cytoplasmic tyrosine-protein kinase BMX (Homo sapiens, UniProt P51813); test: Inhibition of N-terminal His6-tagged recombinant full-length human BMX expressed in baculovirus infected Sf21 cells by filter binding assay

Chain of Activated CDC42 kinase 1 (Homo sapiens) (Q07912 whole entry, looked up, the tested form may be a part): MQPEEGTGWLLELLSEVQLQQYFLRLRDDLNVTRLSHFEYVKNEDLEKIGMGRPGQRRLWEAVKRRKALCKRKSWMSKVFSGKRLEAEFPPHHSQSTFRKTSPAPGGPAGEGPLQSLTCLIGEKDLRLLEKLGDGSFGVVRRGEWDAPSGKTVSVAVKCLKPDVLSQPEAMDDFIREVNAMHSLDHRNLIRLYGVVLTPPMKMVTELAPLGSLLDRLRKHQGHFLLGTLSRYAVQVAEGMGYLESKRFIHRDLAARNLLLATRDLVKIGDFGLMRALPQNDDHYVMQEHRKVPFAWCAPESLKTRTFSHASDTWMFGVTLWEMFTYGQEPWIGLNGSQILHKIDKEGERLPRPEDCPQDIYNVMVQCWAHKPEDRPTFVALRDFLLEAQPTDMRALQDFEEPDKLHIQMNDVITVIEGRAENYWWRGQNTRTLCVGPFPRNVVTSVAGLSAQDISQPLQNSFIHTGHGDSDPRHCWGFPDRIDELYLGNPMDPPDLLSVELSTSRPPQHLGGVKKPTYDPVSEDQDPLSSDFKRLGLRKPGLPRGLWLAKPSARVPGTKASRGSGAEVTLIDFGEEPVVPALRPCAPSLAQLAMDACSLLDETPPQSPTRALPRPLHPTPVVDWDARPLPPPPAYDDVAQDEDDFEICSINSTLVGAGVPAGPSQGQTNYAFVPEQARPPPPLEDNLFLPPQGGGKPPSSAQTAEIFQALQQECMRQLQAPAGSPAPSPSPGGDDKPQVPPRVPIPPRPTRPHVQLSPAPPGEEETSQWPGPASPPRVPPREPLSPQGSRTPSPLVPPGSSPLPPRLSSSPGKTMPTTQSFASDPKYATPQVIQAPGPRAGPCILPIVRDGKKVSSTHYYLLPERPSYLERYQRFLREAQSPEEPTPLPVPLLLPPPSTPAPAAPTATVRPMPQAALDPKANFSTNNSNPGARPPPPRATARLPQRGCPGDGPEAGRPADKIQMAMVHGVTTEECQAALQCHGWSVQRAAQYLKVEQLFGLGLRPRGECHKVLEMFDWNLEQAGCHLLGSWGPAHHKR
Chain of Serine/threonine-protein kinase PAK 4 (Homo sapiens) (O96013 whole entry, looked up): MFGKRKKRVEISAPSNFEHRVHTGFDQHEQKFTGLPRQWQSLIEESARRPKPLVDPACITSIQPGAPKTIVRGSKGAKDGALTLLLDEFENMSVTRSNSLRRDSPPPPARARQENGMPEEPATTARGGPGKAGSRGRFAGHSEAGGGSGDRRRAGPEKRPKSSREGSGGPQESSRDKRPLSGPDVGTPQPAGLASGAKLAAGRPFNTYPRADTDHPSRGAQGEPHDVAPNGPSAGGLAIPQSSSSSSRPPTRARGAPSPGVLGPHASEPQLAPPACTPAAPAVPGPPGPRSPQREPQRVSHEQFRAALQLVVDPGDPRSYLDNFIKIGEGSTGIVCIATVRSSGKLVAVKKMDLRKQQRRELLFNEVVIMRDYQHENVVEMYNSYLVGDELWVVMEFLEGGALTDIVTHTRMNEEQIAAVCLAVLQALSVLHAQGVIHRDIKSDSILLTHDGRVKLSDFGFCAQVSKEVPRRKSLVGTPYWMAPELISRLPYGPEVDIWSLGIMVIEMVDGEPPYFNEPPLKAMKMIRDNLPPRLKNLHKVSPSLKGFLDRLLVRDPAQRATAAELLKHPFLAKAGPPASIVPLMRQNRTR
Chain of Tyrosine-protein kinase JAK3 (P52333 whole entry): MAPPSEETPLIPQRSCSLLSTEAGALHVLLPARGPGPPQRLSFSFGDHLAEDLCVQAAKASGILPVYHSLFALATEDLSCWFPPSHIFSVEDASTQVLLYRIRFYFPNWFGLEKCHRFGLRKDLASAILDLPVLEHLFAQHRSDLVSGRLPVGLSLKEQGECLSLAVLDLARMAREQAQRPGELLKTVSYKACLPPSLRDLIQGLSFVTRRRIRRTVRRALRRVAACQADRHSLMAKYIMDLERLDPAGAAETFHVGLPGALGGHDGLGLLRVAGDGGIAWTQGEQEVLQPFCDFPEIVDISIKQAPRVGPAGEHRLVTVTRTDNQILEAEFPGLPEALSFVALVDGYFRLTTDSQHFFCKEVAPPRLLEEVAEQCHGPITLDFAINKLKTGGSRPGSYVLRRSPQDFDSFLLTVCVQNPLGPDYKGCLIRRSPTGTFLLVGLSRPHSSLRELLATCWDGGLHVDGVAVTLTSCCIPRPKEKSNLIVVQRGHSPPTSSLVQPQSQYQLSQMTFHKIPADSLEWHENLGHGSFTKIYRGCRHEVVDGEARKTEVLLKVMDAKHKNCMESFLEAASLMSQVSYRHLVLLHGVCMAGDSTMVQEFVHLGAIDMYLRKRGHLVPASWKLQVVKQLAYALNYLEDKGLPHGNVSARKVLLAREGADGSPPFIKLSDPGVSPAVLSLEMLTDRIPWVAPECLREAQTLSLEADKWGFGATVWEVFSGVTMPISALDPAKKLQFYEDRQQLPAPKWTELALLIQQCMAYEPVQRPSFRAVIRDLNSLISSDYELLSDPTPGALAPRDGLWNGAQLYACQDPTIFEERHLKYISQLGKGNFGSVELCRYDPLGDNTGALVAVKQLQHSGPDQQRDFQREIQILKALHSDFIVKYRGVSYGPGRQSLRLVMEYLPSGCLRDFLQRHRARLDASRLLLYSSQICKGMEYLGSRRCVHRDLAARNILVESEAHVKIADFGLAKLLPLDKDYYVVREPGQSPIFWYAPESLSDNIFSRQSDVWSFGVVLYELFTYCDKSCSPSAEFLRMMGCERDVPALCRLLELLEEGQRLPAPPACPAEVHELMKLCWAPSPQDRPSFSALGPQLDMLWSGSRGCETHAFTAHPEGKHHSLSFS
Chain of Death-associated protein kinase 2 (Homo sapiens) (Q9UIK4 whole entry, looked up, the tested form may be a part): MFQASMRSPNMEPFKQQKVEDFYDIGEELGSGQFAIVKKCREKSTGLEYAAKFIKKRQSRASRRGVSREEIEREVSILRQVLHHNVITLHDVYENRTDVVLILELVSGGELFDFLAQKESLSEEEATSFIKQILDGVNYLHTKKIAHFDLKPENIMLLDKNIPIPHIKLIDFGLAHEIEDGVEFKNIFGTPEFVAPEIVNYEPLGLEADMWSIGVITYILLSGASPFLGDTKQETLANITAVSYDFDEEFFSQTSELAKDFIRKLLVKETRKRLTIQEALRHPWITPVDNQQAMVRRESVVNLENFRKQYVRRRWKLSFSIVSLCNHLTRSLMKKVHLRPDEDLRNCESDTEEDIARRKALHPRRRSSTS
Chain of Ephrin type-A receptor 4 (Homo sapiens) (P54764 whole entry, the tested form may be a part): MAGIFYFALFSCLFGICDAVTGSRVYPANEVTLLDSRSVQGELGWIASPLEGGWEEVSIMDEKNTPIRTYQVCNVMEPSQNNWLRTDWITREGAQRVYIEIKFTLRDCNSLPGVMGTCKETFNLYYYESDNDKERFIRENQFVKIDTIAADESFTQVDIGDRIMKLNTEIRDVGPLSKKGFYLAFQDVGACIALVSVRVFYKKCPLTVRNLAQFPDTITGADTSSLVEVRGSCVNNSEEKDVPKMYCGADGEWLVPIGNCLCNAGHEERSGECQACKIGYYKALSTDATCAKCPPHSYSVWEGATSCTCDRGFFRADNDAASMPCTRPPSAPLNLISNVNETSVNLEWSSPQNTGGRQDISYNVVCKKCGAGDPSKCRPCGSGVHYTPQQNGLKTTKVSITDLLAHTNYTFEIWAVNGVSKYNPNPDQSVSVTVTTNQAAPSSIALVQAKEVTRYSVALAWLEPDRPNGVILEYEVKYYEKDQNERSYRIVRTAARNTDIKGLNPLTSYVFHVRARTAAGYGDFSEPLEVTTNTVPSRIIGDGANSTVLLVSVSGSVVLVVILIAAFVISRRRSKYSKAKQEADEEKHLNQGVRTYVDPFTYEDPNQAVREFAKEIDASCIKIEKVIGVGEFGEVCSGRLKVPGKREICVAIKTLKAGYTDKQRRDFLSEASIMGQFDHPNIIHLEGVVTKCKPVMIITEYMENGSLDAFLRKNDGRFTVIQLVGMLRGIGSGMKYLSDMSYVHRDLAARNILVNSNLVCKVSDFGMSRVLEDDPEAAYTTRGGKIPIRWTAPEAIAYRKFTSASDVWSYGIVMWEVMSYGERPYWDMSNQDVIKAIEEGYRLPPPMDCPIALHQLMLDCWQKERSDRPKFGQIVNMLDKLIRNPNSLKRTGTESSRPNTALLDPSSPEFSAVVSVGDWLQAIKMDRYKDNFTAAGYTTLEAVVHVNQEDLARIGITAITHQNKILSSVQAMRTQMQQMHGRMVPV
Chain of Serine/threonine-protein kinase D1 (Homo sapiens) (Q15139 whole entry): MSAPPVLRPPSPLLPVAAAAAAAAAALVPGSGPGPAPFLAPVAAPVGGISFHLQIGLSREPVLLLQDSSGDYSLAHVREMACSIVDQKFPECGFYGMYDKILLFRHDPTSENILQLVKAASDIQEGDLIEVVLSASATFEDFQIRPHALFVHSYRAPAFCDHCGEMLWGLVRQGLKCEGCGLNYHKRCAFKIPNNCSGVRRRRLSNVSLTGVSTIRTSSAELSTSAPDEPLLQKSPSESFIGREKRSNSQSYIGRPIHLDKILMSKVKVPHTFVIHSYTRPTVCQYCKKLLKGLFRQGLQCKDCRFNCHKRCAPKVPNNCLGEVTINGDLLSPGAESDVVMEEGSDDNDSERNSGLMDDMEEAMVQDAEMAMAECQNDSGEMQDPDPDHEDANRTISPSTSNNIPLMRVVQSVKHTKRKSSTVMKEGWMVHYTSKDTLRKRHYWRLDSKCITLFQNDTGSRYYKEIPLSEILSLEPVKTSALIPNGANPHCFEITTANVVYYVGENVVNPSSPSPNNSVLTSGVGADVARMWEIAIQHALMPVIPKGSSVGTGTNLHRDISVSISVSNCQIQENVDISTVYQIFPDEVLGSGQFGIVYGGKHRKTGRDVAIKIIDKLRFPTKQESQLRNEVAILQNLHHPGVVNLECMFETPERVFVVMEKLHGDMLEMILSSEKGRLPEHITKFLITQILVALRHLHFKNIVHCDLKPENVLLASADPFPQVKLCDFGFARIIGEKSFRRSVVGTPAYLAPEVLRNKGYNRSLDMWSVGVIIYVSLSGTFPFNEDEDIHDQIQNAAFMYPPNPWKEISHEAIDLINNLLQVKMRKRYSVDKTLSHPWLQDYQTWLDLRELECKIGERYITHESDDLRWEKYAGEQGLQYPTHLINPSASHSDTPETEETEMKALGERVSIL

SMILES: CCc1cc(Nc2nccc(-c3c(-c4ccc(OC)c(C(=O)Nc5c(F)cccc5F)c4)nc4ccccn34)n2)c(OC)cc1N1CCC(N2CCN(S(C)(=O)=O)CC2)CC1
- pIC50 [1]: 7.21
- pIC50 [2]: 7.21
- pIC50 [3]: 6.72
- IC50 at 72 h [4]: > 20000 nM
- Activity [5]: > 20%
- inhibition in vivo at 30 mg/kg [6]: 99%
- inhibition (INH) [7]: >90%
- pIC50 [8]: < 5.00
- pIC50 [9]: 4.89
- inhibition at 0.3 µM [10]: 2%
- inhibition at 0.3 µM [11]: -8%
- inhibition [12]: 11%
- inhibition [13]: -10%
- inhibition [14]: 1%
- inhibition at 0.3 µM [15]: 1%
- inhibition [16]: 4%
- inhibition [17]: 34%
- inhibition [18]: 39%
- inhibition at 3 µM [19]: 8%
- inhibition [20]: 4%
- inhibition [21]: -10%
- inhibition [22]: -10%
- inhibition [23]: 0%
- inhibition [24]: 1%
- pIC50 [25]: 5.92
